Consider two compounds from ChEMBL document CHEMBL4732101, “Novel quinolone-based potent and selective HDAC6 inhibitors: Synthesis, molecular modeling studies and biological investigation” (Eur J Med Chem, 2021).

Data set [1] has as its system NIH3T3. The data set is described as follows: Cytotoxicity against mouse NIH/3T3 cells assessed as reduction in cell viability after 24 hrs by neutral red uptake assay. The data set is classed as cell-based. The conditions noted are these: NIH3T3, 24 h. The method in brief:
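NIH3T3 fibroblasts seeded at 5 x 10^4 per well and cultured 24 h at 37 °C, 5% CO2. DMSO-solubilized samples added at 8 to 160 µM for 24 h; medium as negative control. Neutral Red medium applied 3 h, dye desorbed in acetic acid/ethanol, absorbance read at 540 nm. Three experiments, six replicates per concentration; viability normalized to % control.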

Data set [2] can be described thus: Mutagenicity in Salmonella typhimurium TA98 at 5 to 230 uM measured after 90 mins in presence of rat liver S9 fraction by Ames test. The format is toxicity, subcellular. The conditions noted are these: salmonella enterica subsp. enterica serovar typhimurium, s9, 1.5 h, dose 5-230 µM.
Data set [3] in a line: Mutagenicity in Salmonella typhimurium TA100 at 5 to 230 uM measured after 90 mins in presence of rat liver S9 fraction by Ames test. The format is toxicity, subcellular. The conditions noted are these: salmonella enterica subsp. enterica serovar typhimurium, s9, 1.5 h, dose 5-230 µM.
Data set [4] can be described thus: Mutagenicity in Salmonella typhimurium TA98 at 5 to 230 uM measured after 90 mins in absence of rat liver S9 fraction by Ames test. The data set is classed as toxicity. To be noted: salmonella enterica subsp. enterica serovar typhimurium, 1.5 h, dose 5-230 µM.
Data set [5] in a line: Mutagenicity in Salmonella typhimurium TA100 at 5 to 230 uM measured after 90 mins in absence of rat liver S9 fraction by Ames test. The data set is classed as toxicity. To be noted: salmonella enterica subsp. enterica serovar typhimurium, s9, 1.5 h, dose 5-230 µM.
For data set [6], the target named is T1, Histone deacetylase 8 (Homo sapiens, UniProt Q9BY41).
T1 sequence (Q9BY41 whole entry): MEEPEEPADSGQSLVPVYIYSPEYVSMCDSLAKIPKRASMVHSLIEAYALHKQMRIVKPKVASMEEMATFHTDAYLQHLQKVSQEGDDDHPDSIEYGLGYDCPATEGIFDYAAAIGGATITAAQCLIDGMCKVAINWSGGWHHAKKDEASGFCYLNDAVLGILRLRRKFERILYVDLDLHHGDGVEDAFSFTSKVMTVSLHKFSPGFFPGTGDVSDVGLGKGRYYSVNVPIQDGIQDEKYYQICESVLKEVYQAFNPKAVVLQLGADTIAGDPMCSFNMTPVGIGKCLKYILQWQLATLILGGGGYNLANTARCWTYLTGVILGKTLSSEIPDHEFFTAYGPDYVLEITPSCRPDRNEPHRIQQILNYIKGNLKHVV
In words: Inhibition of recombinant human HDAC8 using Fluor-de-Lys as substrate measured after 1 hr by fluorescence assay.

Data set [7] deals with T2, Protein deacetylase HDAC6 (Homo sapiens, UniProt Q9UBN7).
T2 sequence (Q9UBN7 whole entry): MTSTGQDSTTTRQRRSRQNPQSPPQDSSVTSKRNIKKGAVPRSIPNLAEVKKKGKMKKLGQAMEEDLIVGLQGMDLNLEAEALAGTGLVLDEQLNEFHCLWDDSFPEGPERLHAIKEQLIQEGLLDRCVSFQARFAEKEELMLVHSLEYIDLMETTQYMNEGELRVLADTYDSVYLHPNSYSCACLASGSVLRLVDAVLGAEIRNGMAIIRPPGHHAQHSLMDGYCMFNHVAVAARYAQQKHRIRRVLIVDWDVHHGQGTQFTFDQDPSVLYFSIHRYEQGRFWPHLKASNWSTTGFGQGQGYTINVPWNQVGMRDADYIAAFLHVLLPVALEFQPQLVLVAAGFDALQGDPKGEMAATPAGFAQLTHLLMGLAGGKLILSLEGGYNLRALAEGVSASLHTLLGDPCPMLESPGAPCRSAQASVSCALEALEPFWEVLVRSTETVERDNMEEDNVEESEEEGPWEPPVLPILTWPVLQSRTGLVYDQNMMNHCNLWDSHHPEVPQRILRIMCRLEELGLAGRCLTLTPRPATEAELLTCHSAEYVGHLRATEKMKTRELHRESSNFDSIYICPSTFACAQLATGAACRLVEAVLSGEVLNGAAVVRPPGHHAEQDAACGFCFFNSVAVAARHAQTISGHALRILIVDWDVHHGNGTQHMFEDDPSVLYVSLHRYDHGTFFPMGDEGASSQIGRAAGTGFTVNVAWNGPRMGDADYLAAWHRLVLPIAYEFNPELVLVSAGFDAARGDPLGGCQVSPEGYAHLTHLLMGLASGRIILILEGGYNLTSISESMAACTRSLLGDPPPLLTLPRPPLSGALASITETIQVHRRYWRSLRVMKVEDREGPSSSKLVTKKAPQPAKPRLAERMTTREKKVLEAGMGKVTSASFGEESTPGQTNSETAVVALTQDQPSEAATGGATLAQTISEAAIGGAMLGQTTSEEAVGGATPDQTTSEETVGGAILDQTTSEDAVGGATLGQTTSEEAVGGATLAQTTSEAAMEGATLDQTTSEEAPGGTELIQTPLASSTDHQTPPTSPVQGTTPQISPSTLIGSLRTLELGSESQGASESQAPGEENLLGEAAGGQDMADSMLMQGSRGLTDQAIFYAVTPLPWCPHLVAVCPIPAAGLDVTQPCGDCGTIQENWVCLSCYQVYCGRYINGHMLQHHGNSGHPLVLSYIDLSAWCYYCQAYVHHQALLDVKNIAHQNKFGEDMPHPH
The data set is described as follows: Inhibition of recombinant human full length N-terminal GST-tagged HDAC6 expressed in baculovirus infected Sf9 cells using Z-(Ac)Lys-AMC as substrate measured after 90 mins by fluorescence assay.

The target in data set [8] is Histone deacetylase 1 (Homo sapiens, UniProt Q13547). The data set is described as follows: Inhibition of recombinant human C-terminal FLAG/His-tagged HDAC1 (1 to 482 residues) expressed in Sf9 insect cells using Z-(Ac)Lys-AMC as substrate measured after 90 mins by fluorescence assay. The method in brief: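 Incubated with inhibitor in DMSO and fluorogenic substrate Z-(Ac)Lys-AMC (126 µM, as added) for 90 min at 37 °C. Stopped with trichostatin A plus trypsin for 30 min at 37 °C; fluorescence read at ex 390/em 460 nm.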
Chain of Histone deacetylase 1 (Q13547 whole entry, the tested form may be a part): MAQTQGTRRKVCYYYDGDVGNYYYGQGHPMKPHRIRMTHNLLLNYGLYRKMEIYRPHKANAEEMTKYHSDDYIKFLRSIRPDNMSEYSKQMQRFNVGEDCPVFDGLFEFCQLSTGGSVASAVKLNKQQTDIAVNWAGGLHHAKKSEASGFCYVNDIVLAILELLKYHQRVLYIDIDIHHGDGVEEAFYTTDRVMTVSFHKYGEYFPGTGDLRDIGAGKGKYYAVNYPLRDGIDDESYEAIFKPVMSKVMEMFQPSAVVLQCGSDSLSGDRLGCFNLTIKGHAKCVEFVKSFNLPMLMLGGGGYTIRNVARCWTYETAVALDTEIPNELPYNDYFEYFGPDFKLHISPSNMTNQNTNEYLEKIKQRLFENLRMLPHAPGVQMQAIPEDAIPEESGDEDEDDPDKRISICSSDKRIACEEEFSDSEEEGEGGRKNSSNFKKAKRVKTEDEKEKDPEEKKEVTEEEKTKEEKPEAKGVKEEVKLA

In data set [9] the target is T3, Protein deacetylase HDAC6 (Homo sapiens) (UniProt Q9UBN7).
T3 sequence (whole entry): T2 sequence (Q9UBN7 whole entry)
In words: Inhibition of HDAC6 in human HCT-116 cells assessed as increase in Hsp90(AcLys294) acetylation at 10 uM measured after 12 to 24 hrs by Western blot analysis. The data set is classed as cell-based. The conditions noted are these: time 12-24 hrs. The method in brief:
(§1)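 HCT-116 or U937 cells treated at 10 µM for 12 and 24 h. […] Western blot used 40 µg total protein or 5 µg acid-extracted histone. Blots probed for cleaved PARP, acetylated tubulin, H3K9/14ac and Hsp90(AcLys294), normalized to GAPDH or H4. Compared with control cells by one-way ANOVA and Dunnett's test.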

Data set [10] concerns HCT-116. The data set is described as follows: Cytotoxicity against human HCT-116 cells assessed as reduction in cell viability measured after 24 hrs by MTT assay. The format is functional, cell-based. To be noted: HCT-116, 24 h. An outline of the steps: (§2)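 HCT-116 cells grown in DMEM with 10% FBS, 2 mM L-glutamine and antibiotics. 2.5×10^4 cells/well treated in triplicate at 50, 25, 10, 5 and 1 µM for 12, 24 or 48 h. Then MTT 0.5 mg/ml for 3 h, supernatant removed, formazan dissolved in isopropanol, absorbance read at 570 nm. IC50 derived from the concentration series.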

The subject of data set [11] is U-937. The data set is described as follows: Cytotoxicity against human U-937 cells assessed as reduction in cell viability measured after 48 hrs by MTT assay. The data set is classed as functional, cell-based. To be noted: U-937, 48 h. An outline of the steps: (§3)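 U937 cells grown in RPMI-1640 with 10% FBS, 2 mM L-glutamine and penicillin-streptomycin. 2.5×10^4 cells/well treated in triplicate at 50, 25, 10, 5 and 1 µM for 12, 24 or 48 h. MTT 0.5 mg/ml added for 3 h, plate centrifuged 5 min at 1200 rpm, crystals dissolved in isopropanol, A570 read. IC50 derived from the concentration series.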

Data set [12] concerns the target T3, Protein deacetylase HDAC6 (Homo sapiens). The data set is described as follows: Inhibition of HDAC6 in human HCT-116 cells assessed as increase in alpha-tubulin acetylation at 10 uM measured after 12 to 24 hrs by Western blot analysis relative to control. The format is cell-based. To be noted: time 12-24 hrs. The method in brief:
as §1

For data set [13] the target is unchanged. The data set is described as follows: Inhibition of HDAC6 in human U-937 cells assessed as increase in alpha-tubulin acetylation at 10 uM measured after 12 to 24 hrs by Western blot analysis relative to control. To be noted: time 12-24 hrs. The data set is classed as cell-based. An outline of the steps: as §1
Data set [14] relates to U-937. In words: Cytotoxicity against human U-937 cells assessed as reduction in cell proliferation at 50 uM measured after 48 hrs by MTT assay relative to control. The format is functional. The arrangement: scale not given: the % may be the effect or the level left. An outline of the steps:
as §3

Data set [15] has as its system HCT-116. The data set is described as follows: Cytotoxicity against human HCT-116 cells assessed as reduction in cell viability measured after 48 hrs by MTT assay. To be noted: HCT-116, 48 h. The data set is classed as functional, cell-based. An outline of the steps:
as §2

A short description of data set [16]: Inhibition of HDAC1/2/3/8 in human HCT-116 cells assessed as increase in H3K9/14 acetylation at 10 uM measured after 12 to 24 hrs by Western blot analysis relative to control. The format is cell-based. To be noted: hct-116, 10 µM, time 12-24 hrs. The method in brief:
as §1

The target in data set [17] is T3, Protein deacetylase HDAC6 (Homo sapiens). The data set is described as follows: Inhibition of HDAC6 in human U-937 cells assessed as increase in Hsp90(AcLys294) acetylation at 10 uM measured after 12 to 24 hrs by Western blot analysis. The data set is classed as cell-based. The conditions noted are these: time 12-24 hrs. The method in brief:
as §1

Data set [18] in a line: Inhibition of HDAC1/2/3/8 in human U-937 cells assessed as increase in H3K9/14 acetylation at 10 uM measured after 12 to 24 hrs by Western blot analysis. To be noted: u-937, 10 µM, time 12-24 hrs. The format is cell-based. The method in brief: as §1
Data set [19] deals with HCT-116. The data set is described as follows: Cytotoxicity against human HCT-116 cells assessed as cell viability at 50 uM measured after 48 hrs by MTT assay relative to control. The data set is classed as functional. The conditions noted are these: read-out: Activity. An outline of the steps:
as §2

The source made the active and inactive calls. The rule behind the calls is not given here.

In the case of `Cn1c(=O)c(OCc2ccc(C(=O)NO)cc2)c(C2CCCCC2)c2ccccc21`, the IC50 was 18 µM in data set [1], 1.64 µM in data set [6], 0.033 µM in [7] and 3 µM in [8]. Further, the Activity entry in data set [2], in [3], in [4] and in data set [5] was “Non-Toxic” in each case. For the same compound, in data set [6] (human, 1 h), the Kapp was 1.93 µM.
For `O=C(NO)c1ccc(COc2c(-c3ccccc3)c3ccccc3[nH]c2=O)cc1`, the inhibition entry in data set [9] and in [17] was “Active” in each case. The IC50 in [10] came to 33.4 µM; in [11], 27.9 µM; in data set [7] it was 0.147 µM; in data set [15] it was 15 µM; in data set [8] it was 6.6 µM. For the same compound, the fold change (FC) in [12] was above 9; in data set [13], above 9; in [16], 2. In addition, the Activity in data set [14] was 60%. In addition, in [18], the “inhibition (INH)” value was “Active”. For the same compound, in data set [19], the viability at 50 µM was found to be 10%.
